What all share (format): functional
The test system of one assay is Escherichia coli. In words: Antibacterial activity against Escherichia coli C600 N/puc19 after 24 hrs by CLSI broth microdilution method. To be noted: C600 N/puc19, 24 h. The method, boiled down:
(§1)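 Broth microdilution per CLSI in cation-adjusted Mueller–Hinton broth. MIC was taken as the lowest concentration inhibiting visible growth (turbidity).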

The test system of assay [1] is Staphylococcus aureus. In words: Antibacterial activity against methicillin-resistant Staphylococcus aureus RN8175 after 24 hrs by CLSI broth microdilution method. To be noted: RN8175, 24 h. The method, boiled down: (§2)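 Broth microdilution per CLSI in cation-adjusted Mueller–Hinton broth. Plates were incubated 24 h at 37 °C. MIC was taken as the lowest concentration that inhibited growth, judged by turbidity.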
A general note: Dilution methods test growth across graded concentrations, often in twofold steps.

Assay [2] has as its system Staphylococcus aureus. Description: Antibacterial activity against methicillin-resistant Staphylococcus aureus USA-300 after 24 hrs by CLSI broth microdilution method. Particulars: USA-300, 24 h. The method, boiled down:
as §2

Assay [3] relates to Staphylococcus aureus. Description: Antibacterial activity against methicillin-resistant Staphylococcus aureus UAMS-1 after 24 hrs by CLSI broth microdilution method. To be noted: UAMS-1, 24 h. The method, boiled down:
as §2

A further assay deals with Acinetobacter baumannii. Description: Antibacterial activity against Acinetobacter baumannii UNMC 8872 after 24 hrs by CLSI broth microdilution method. Particulars: UNMC 8872, 24 h. The essentials:
as §1

In brackets after ≈: the same amount, converted by molar mass.

Consider `Nc1nc(-c2cc3ccccc3o2)cs1`, for which the minimal inhibitory concentration (MIC) – broadly, the lowest concentration found to suppress growth – is above 256 µg/mL against Escherichia coli, above 256 µg/mL with Staphylococcus aureus [1], above 256 µg/mL in the assay on Staphylococcus aureus [2] and 256 µg/mL (≈ 1180 µM) in the assay on Staphylococcus aureus [3].
As to `CCOC(=O)c1cccc(-c2cccc(-c3csc(N)n3)c2)c1`, the minimum inhibitory concentration (MIC) against Acinetobacter baumannii, in the assay on Escherichia coli, against Staphylococcus aureus [1] and in the assay with Staphylococcus aureus [2] was above 256 µg/mL in each case.
For the molecule `Nc1nc(-c2ccc3ccccc3c2)cs1`, the MIC is above 256 µg/mL with Escherichia coli, above 256 µg/mL in the assay on Staphylococcus aureus [1], above 256 µg/mL against Staphylococcus aureus [2] and 256 µg/mL (≈ 1130 µM) in the assay on Staphylococcus aureus [3].
`Fc1cccc(Nc2nc(-c3ccc(N4CCOCC4)cc3)cs2)c1`: the MIC against Escherichia coli was above 256 µg/mL; in the assay with Staphylococcus aureus [1], above 256 µg/mL; in the assay with Staphylococcus aureus [2], above 256 µg/mL; with Staphylococcus aureus [3], 256 µg/mL (≈ 720 µM).
Consider `CCOC(=O)COc1cccc(-c2cccc(-c3csc(N)n3)c2)c1`, for which the MIC in the assay on Escherichia coli, against Staphylococcus aureus [1] and with Staphylococcus aureus [2] was above 256 µg/mL each time.
In the case of `Nc1nc(-c2cccc(-c3ccc(C(=O)O)cc3)c2)cs1`, the MIC in the assay with Acinetobacter baumannii, against Escherichia coli, in the assay with Staphylococcus aureus [1] and with Staphylococcus aureus [2] was above 256 µg/mL in each case.
Take `O=S(=O)(Nc1nc(-c2ccc(Br)cc2)cs1)c1ccccc1`: the minimal inhibitory concentration (MIC) against Acinetobacter baumannii is above 256 µg/mL; in the assay on Escherichia coli it was above 256 µg/mL; with Staphylococcus aureus [1], 16 µg/mL (≈ 40.5 µM); in the assay with Staphylococcus aureus [2], 64 µg/mL (≈ 162 µM).
As to `Nc1nc2ccc(-c3cccc(OC(F)(F)F)c3)cc2s1`, the figures for the minimal inhibitory concentration (MIC) in the assay on Escherichia coli, against Staphylococcus aureus [1] and in the assay with Staphylococcus aureus [2] were above 256 µg/mL, 8 µg/mL (≈ 25.8 µM) and 16 µg/mL (≈ 51.6 µM), respectively.
For `CO/N=C(\C(=O)N[C@@H]1C(=O)N2C(C(=O)O)=C(CSc3nc(=O)c(O)nn3C)CS[C@H]12)c1csc(N)n1` [CEFTRIAXONE], the MIC was determined as 8 µg/mL (≈ 14.4 µM) in the assay with Acinetobacter baumannii; 2 µg/mL (≈ 3.61 µM) with Escherichia coli; 16 µg/mL (≈ 28.9 µM) in the assay on Staphylococcus aureus [1]; 128 µg/mL (≈ 231 µM) against Staphylococcus aureus [2]; 8 µg/mL (≈ 14.4 µM) in the assay with Staphylococcus aureus [3].
In the case of `CCOC(=O)c1cccc(-c2ccc3sc(N)nc3c2)c1`, the minimum inhibitory concentration (MIC) in the assay on Escherichia coli, in the assay on Staphylococcus aureus [1], with Staphylococcus aureus [2] and in the assay with Staphylococcus aureus [3] was above 256 µg/mL throughout.
In the case of `Nc1nc(-c2ccc(OC(F)(F)F)cc2)cs1`, the figures for the MIC against Escherichia coli, in the assay on Staphylococcus aureus [1] and in the assay on Staphylococcus aureus [2] were above 256 µg/mL, 64 µg/mL (≈ 246 µM) and 64 µg/mL (≈ 246 µM), respectively.
Consider `O=S(=O)(Nc1nc(-c2ccccc2F)cs1)c1ccccc1`, for which the MIC against Escherichia coli was above 256 µg/mL; in the assay on Staphylococcus aureus [1], 32 µg/mL (≈ 95.7 µM); in the assay on Staphylococcus aureus [2], 128 µg/mL (≈ 383 µM).
As to `CCOC(=O)COc1ccc(-c2cccc(-c3csc(N)n3)c2)cc1`, the minimal inhibitory concentration (MIC) in the assay on Escherichia coli was above 256 µg/mL; against Staphylococcus aureus [1], 256 µg/mL (≈ 722 µM); in the assay with Staphylococcus aureus [2], above 256 µg/mL.
In the case of `Nc1nc(-c2ccccc2-c2cccc(OC(F)(F)F)c2)cs1`, the results for the minimum inhibitory concentration (MIC) against Escherichia coli, in the assay with Staphylococcus aureus [1] and in the assay on Staphylococcus aureus [2] were above 256 µg/mL, 16 µg/mL (≈ 47.6 µM) and 16 µg/mL (≈ 47.6 µM), respectively.
With `COC(=O)c1ccc(-c2csc(N)n2)cc1`, the MIC against Escherichia coli was above 256 µg/mL; against Staphylococcus aureus [1] it was 128 µg/mL (≈ 546 µM); with Staphylococcus aureus [2], above 256 µg/mL.
On to `O=S(=O)(Nc1nc2c(s1)CCCC2)c1cccc(C(F)(F)F)c1`, for which the MIC with Escherichia coli, in the assay with Staphylococcus aureus [1], in the assay on Staphylococcus aureus [2] and in the assay with Staphylococcus aureus [3] was above 256 µg/mL in each case.
In the case of `CCOC(=O)CCc1ccc(-c2cccc(-c3csc(N)n3)c2)cc1`, the MIC is above 256 µg/mL with Escherichia coli, 256 µg/mL (≈ 726 µM) against Staphylococcus aureus [1] and above 256 µg/mL with Staphylococcus aureus [2].
Regarding `Nc1nc(-c2cccc(-c3cccc(OC(F)(F)F)c3)c2)cs1`, the MIC was above 256 µg/mL in the assay with Escherichia coli, 4 µg/mL (≈ 11.9 µM) in the assay with Staphylococcus aureus [1] and 8 µg/mL (≈ 23.8 µM) in the assay on Staphylococcus aureus [2].
On the same counts, the results for `COc1ccc(-c2csc(N)n2)cc1` are above 256 µg/mL, above 256 µg/mL and above 256 µg/mL.
For `COC(=O)c1cccc(-c2csc(N)n2)c1` the same measures were above 256 µg/mL, above 256 µg/mL and above 256 µg/mL.
As to `Fc1cccc(Nc2nc(-c3ccc(N4CCCC4)cc3)cs2)c1`, the MIC is above 256 µg/mL in the assay on Escherichia coli, above 256 µg/mL in the assay on Staphylococcus aureus [1], above 256 µg/mL with Staphylococcus aureus [2] and 2 µg/mL (≈ 5.89 µM) with Staphylococcus aureus [3].
On to `O=S(=O)(Nc1nc(C23CC4CC(CC(C4)C2)C3)cs1)c1cccc(C(F)(F)F)c1`, for which the MIC in the assay with Escherichia coli was above 256 µg/mL; against Staphylococcus aureus [1], above 256 µg/mL; against Staphylococcus aureus [2], above 256 µg/mL; in the assay on Staphylococcus aureus [3], 128 µg/mL (≈ 289 µM).
`COC(=O)c1ccccc1-c1cccc(-c2csc(N)n2)c1`: the minimum inhibitory concentration (MIC) against Escherichia coli, with Staphylococcus aureus [1], against Staphylococcus aureus [2] and against Staphylococcus aureus [3] was above 256 µg/mL in each case.
As to `Nc1nc(-c2ccc(-c3cccc(OC(F)(F)F)c3)cc2)cs1`, the MIC against Escherichia coli was above 256 µg/mL; in the assay with Staphylococcus aureus [1] it was 2 µg/mL (≈ 5.95 µM); against Staphylococcus aureus [2] it was above 256 µg/mL.
Take `Nc1nc(-c2ccc(N3CCOCC3)cc2)cs1`: the minimum inhibitory concentration (MIC) is above 256 µg/mL in the assay on Escherichia coli, 256 µg/mL (≈ 980 µM) in the assay on Staphylococcus aureus [1], above 256 µg/mL with Staphylococcus aureus [2] and 128 µg/mL (≈ 490 µM) in the assay on Staphylococcus aureus [3].
Regarding `CCOC(=O)c1cccc(-c2ccccc2-c2csc(N)n2)c1`, the MIC with Acinetobacter baumannii is above 256 µg/mL; against Escherichia coli, above 256 µg/mL; against Staphylococcus aureus [1], 32 µg/mL (≈ 98.6 µM); in the assay with Staphylococcus aureus [2], 256 µg/mL (≈ 789 µM).
`O=S(=O)(Nc1nc(-c2ccccc2Br)cs1)c1ccccc1`: the minimal inhibitory concentration (MIC) with Escherichia coli was above 256 µg/mL; with Staphylococcus aureus [1] it was 32 µg/mL (≈ 81 µM); with Staphylococcus aureus [2], 128 µg/mL (≈ 324 µM).
Consider `Nc1nc(-c2cccc(-c3cccc(C(=O)O)c3)c2)cs1`, for which the MIC in the assay with Acinetobacter baumannii, in the assay on Escherichia coli, with Staphylococcus aureus [1] and against Staphylococcus aureus [2] was above 256 µg/mL throughout.
As for `Nc1nc(-c2ccc(N3CCCC3)cc2)cs1`, the MIC in the assay with Escherichia coli is above 256 µg/mL; with Staphylococcus aureus [1] it was above 256 µg/mL; with Staphylococcus aureus [2], above 256 µg/mL; against Staphylococcus aureus [3], 256 µg/mL (≈ 1040 µM).
On to `CC(=O)OCC1=C(C(=O)O)N2C(=O)[C@@H](NC(=O)c3cccc(-c4csc(N)n4)c3)C2SC1` (stereo not given in full), for which the MIC is above 256 µg/mL in the assay with Escherichia coli, 16 µg/mL (≈ 33.7 µM) against Staphylococcus aureus [1], 256 µg/mL (≈ 539 µM) against Staphylococcus aureus [2] and 256 µg/mL (≈ 539 µM) in the assay with Staphylococcus aureus [3].
Turning to `Fc1cccc(Nc2nc(-c3cccc(Br)c3)cs2)c1`, the MIC with Escherichia coli is above 256 µg/mL; in the assay on Staphylococcus aureus [1], 4 µg/mL (≈ 11.5 µM); against Staphylococcus aureus [2], 4 µg/mL (≈ 11.5 µM); against Staphylococcus aureus [3] it was 2 µg/mL (≈ 5.73 µM).
With `Nc1nc2cc(-c3cccc(OC(F)(F)F)c3)ccc2s1`, the MIC against Escherichia coli is above 256 µg/mL; with Staphylococcus aureus [1], 8 µg/mL (≈ 25.8 µM); in the assay with Staphylococcus aureus [2], 8 µg/mL (≈ 25.8 µM).

The values above are taken from ChEMBL document CHEMBL2203197, “Design and synthesis of 2-aminothiazole based antimicrobials targeting MRSA” (2012).
